Results as given in ChEMBL document CHEMBL1177711, “Novel quinolizidinyl derivatives as antiarrhythmic agents: 2. Further investigation” (J Med Chem, 2010).
Activity calls are given as the source filed them.

Tests used:
Aorta [1] = assay: Vasorelaxant activity in potassium depolarized guinea pig aortic strip assessed as inhibition of calcium-induced contraction at 100 uM; assay type: functional; details: Cavia porcellus
Aorta [2] = assay: Vasorelaxant activity in potassium depolarized guinea pig aortic strip assessed as inhibition of calcium-induced contraction at 50 uM; assay type: functional; details: Cavia porcellus
[3] = Cardioprotective effect in Langendorff perfused guinea pig spontaneously beating […] assessed as atrioventicular conduction time at 1 uM (RVb = 50 to 55 +/- 1 to 4 ms); assay type: functional; details: Cavia porcellus
In short: (§1)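 Whole guinea pig hearts were Langendorff-perfused and their ECG recorded at graded concentrations. Intervals read were PR (atrioventricular conduction time), QT (ventricular action potential duration) and QRS (intraventricular conduction time).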

[4] = Cardioprotective effect in Langendorff perfused guinea pig spontaneously beating […] assessed as intraventicular conduction time at 10 uM (RVb = 19 to 24 +/- 1 to 2 ms); assay type: functional; details: Cavia porcellus; in short: as §1
[5] = Cardioprotective effect in Langendorff perfused guinea pig spontaneously beating […] assessed as intraventicular conduction time at 1 uM (RVb = 19 to 24 +/- 1 to 2 ms); assay type: functional; details: Cavia porcellus; in short: as §1
[6] = Cardioprotective effect in Langendorff perfused guinea pig spontaneously beating […] assessed as intraventicular conduction time at 0.1 uM (RVb = 19 to 24 +/- 1 to 2 ms); assay type: functional; details: Cavia porcellus; in short: as §1
[7] = Cardioprotective effect in Langendorff perfused guinea pig spontaneously beating […] assessed as intraventicular conduction time at 0.01 uM (RVb = 19 to 24 +/- 1 to 2 ms); assay type: functional; details: Cavia porcellus; in short: as §1
[8] = Cardioprotective effect in Langendorff perfused guinea pig spontaneously beating […] assessed as intraventicular conduction time at 0.001 uM (RVb = 19 to 24 +/- 1 to 2 ms); assay type: functional; details: Cavia porcellus; in short: as §1
[9] = Cardioprotective effect in Langendorff perfused guinea pig spontaneously beating […] assessed as atrioventicular conduction time at 10 uM (RVb = 50 to 55 +/- 1 to 4 ms); assay type: functional; details: Cavia porcellus; in short: as §1
[10] = Cardioprotective effect in Langendorff perfused guinea pig spontaneously beating […] assessed as atrioventicular conduction time at 0.1 uM (RVb = 50 to 55 +/- 1 to 4 ms); assay type: functional; details: Cavia porcellus; in short: as §1
[11] = Cardioprotective effect in Langendorff perfused guinea pig spontaneously beating […] assessed as atrioventicular conduction time at 0.01 uM (RVb = 50 to 55 +/- 1 to 4 ms); assay type: functional; details: Cavia porcellus; in short: as §1
[12] = Cardioprotective effect in Langendorff perfused guinea pig spontaneously beating […] assessed as atrioventicular conduction time at 0.001 uM (RVb = 50 to 55 +/- 1 to 4 ms); assay type: functional; details: Cavia porcellus; in short: as §1
[13] = Negative chronotropic activity against potassium-induced contraction in guinea pig left atrium assessed as decrease atrial rate at 100 uM relative to control; assay type: functional, Cavia porcellus, Cardiac atrium; parameters: scale not given: the % may be the effect or the level left
[14] = Antiarrhythmic activity in sinusoidal alternating current-induced guinea pig left atrium assessed as increase in current strength at which extra beats occur measured every 30 mins; assay type: functional, tissue-based; details: Cavia porcellus, Cardiac atrium, 0.5 h
In short: (§2)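 Isolated guinea pig left atria, electrically driven at 1 Hz, were exposed to sinusoidal alternating current to induce arrhythmia. The read-out was the rise in the ac-arrhythmia threshold over concentrations up to 100 μM.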

[15] = Antiarrhythmic activity in sinusoidal alternating current-induced guinea pig left atrium assessed as increase in current strength at which extra beats occur at 50 uM measured every 30 mins; assay type: functional, Cavia porcellus, Cardiac atrium; in short: as §2
[16] = Cardioprotective effect in Langendorff perfused guinea pig spontaneously beating […] assessed as duration of ventricular action potential at 10 uM (RVb = 140 to 161 +/- 2 to 8 ms); assay type: functional, Cavia porcellus, Cardiac ventricle; in short: as §1
[17] = Cardioprotective effect in Langendorff perfused guinea pig spontaneously beating […] assessed as duration of ventricular action potential at 1 uM (RVb = 140 to 161 +/- 2 to 8 ms); assay type: functional, Cavia porcellus, Cardiac ventricle; in short: as §1
[18] = Negative inotropic activity against potassium-induced contraction in guinea pig left atrium assessed as decrease in developed tension at 0.1 uM relative to control; assay type: functional, Cavia porcellus, Cardiac atrium; parameters: scale not given: the % may be the effect or the level left
[19] = Cardioprotective effect in Langendorff perfused guinea pig spontaneously beating […] assessed as duration of ventricular action potential at 0.1 uM (RVb = 140 to 161 +/- 2 to 8 ms); assay type: functional, Cavia porcellus, Cardiac ventricle; in short: as §1
[20] = Cardioprotective effect in Langendorff perfused guinea pig spontaneously beating […] assessed as duration of ventricular action potential at 0.01 uM (RVb = 140 to 161 +/- 2 to 8 ms); assay type: functional, Cavia porcellus, Cardiac ventricle; in short: as §1
[21] = Cardioprotective effect in Langendorff perfused guinea pig spontaneously beating […] assessed as duration of ventricular action potential at 0.001 uM (RVb = 140 to 161 +/- 2 to 8 ms); assay type: functional, Cavia porcellus, Cardiac ventricle; in short: as §1
Heart [22] = assay: Cardioprotective effect in Langendorff perfused guinea pig spontaneously beating […] assessed as heart rat at 0.001 uM (RVb = 175 to 190 +/- 5 to 11 bpm); assay type: functional, Cavia porcellus
Heart [23] = assay: Cardioprotective effect in Langendorff perfused guinea pig spontaneously beating […] assessed as heart rat at 0.01 uM (RVb = 175 to 190 +/- 5 to 11 bpm); assay type: functional, Cavia porcellus
Heart [24] = assay: Cardioprotective effect in Langendorff perfused guinea pig spontaneously beating […] assessed as heart rat at 0.1 uM (RVb = 175 to 190 +/- 5 to 11 bpm); assay type: functional, Cavia porcellus
Heart [25] = assay: Cardioprotective effect in Langendorff perfused guinea pig spontaneously beating […] assessed as heart rat at 1 uM (RVb = 175 to 190 +/- 5 to 11 bpm); assay type: functional, Cavia porcellus
Heart [26] = assay: Cardioprotective effect in Langendorff perfused guinea pig spontaneously beating […] assessed as heart rat at 10 uM (RVb = 175 to 190 +/- 5 to 11 bpm); assay type: functional, Cavia porcellus
Cavia porcellus [27] = species on record: Cavia porcellus; assay: Agonist activity at muscarinic M2 receptor in guinea pig left atrium assessed as negative ionotropic activity in presence of 1 uM atropine; assay type: functional, tissue-based; details: Cardiac atrium
In short: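 Isolated guinea-pig left atria electrically driven at 1 Hz; contractile force (inotropy) recorded. Potency values derived by probit analysis (Litchfield and Wilcoxon).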

[28] = Negative inotropic activity against potassium-induced contraction in guinea pig left atrium assessed as decrease in developed tension; assay type: functional, tissue-based; details: Cavia porcellus, Cardiac atrium
[29] = Negative chronotropic activity against potassium-induced contraction in guinea pig left atrium assessed as decrease atrial rate; assay type: functional, tissue-based; details: Cavia porcellus, Cardiac atrium
[30] = Negative inotropic activity against potassium-induced contraction in guinea pig left atrium assessed as decrease in developed tension at 10 uM relative to control; assay type: functional, Cavia porcellus, Cardiac atrium; parameters: scale not given: the % may be the effect or the level left
[31] = Negative chronotropic activity against potassium-induced contraction in guinea pig left atrium assessed as decrease atrial rate at 0.5 uM relative to control; assay type: functional, Cavia porcellus, Cardiac atrium; parameters: scale not given: the % may be the effect or the level left
Cavia porcellus [32] = species on record: Cavia porcellus; assay: Agonist activity at muscarinic M2 receptor in guinea pig left atrium assessed as negative ionotropic activity in presence of carbachol; assay type: functional, tissue-based; details: Cardiac atrium

Question: Which inhibition at 100 µM (Aorta [1]) does the source give for Cc1cccc(C)c1OC[C@@H]1CCCN2CCCC[C@H]12 here?
Answer: The inhibition at 100 µM was 26%.

Question: For C=C[C@H]1CN2CC[C@H]1C[C@@H]2[C@@H](O)c1ccnc2ccc(OC)cc12 [QUINIDINE], which inhibition at 50 µM (Aorta [2]) is on record?
Answer: The inhibition at 50 µM was 30%.

Question: What about the AV conduction time [3] of the same compound?
Answer: The AV conduction time was 60 ms.

Question: What about the intraventricular conduction time [4] of the same compound?
Answer: Its intraventricular conduction time is 39 ms.

Question: And the intraventricular conduction time [5]?
Answer: Its intraventricular conduction time is 35 ms.

Question: What about the intraventricular conduction time [6] of the same compound?
Answer: Its intraventricular conduction time is 31 ms.

Question: What about the intraventricular conduction time [7] of the same compound?
Answer: The intraventricular conduction time was 27 ms.

Question: What about the intraventricular conduction time [8] of the same compound?
Answer: The intraventricular conduction time was 25 ms.

Question: What about the AV conduction time [9] of the same compound?
Answer: The AV conduction time was 70 ms.

Question: What about the AV conduction time [10] of the same compound?
Answer: Its AV conduction time is 57 ms.

Question: And the AV conduction time [11]?
Answer: Its AV conduction time is 54 ms.

Question: And the AV conduction time [12]?
Answer: The AV conduction time was 53 ms.

Question: With Cc1cccc(C)c1NC(=O)CSC[C@@H]1CCCN2CCCC[C@H]12 [LUPINYLTHIOACETYLANILIDE] as the compound, how does the Activity [13] read?
Answer: Its Activity is 30%.

Question: And the EC50 [14]?
Answer: The EC50 was 590 nM.

Question: And the Activity [15]?
Answer: Its Activity is 67%.

Question: And the Activity [16]?
Answer: Its Activity is 168 ms.

Question: And the Activity [17]?
Answer: The Activity was 164 ms.

Question: And the AV conduction time [3]?
Answer: Its AV conduction time is 55 ms.

Question: What about the Activity [18] of the same compound?
Answer: Its Activity is 48%.

Question: And the Activity [19]?
Answer: The Activity was 157 ms.

Question: And the Activity [20]?
Answer: The Activity was 155 ms.

Question: And the Activity [21]?
Answer: The Activity was 150 ms.

Question: What about the intraventricular conduction time [4] of the same compound?
Answer: The intraventricular conduction time was 23 ms.

Question: And the intraventricular conduction time [5]?
Answer: The intraventricular conduction time was 24 ms.

Question: What about the intraventricular conduction time [6] of the same compound?
Answer: Its intraventricular conduction time is 24 ms.

Question: What about the intraventricular conduction time [7] of the same compound?
Answer: The intraventricular conduction time was 22 ms.

Question: And the intraventricular conduction time [8]?
Answer: The intraventricular conduction time was 22 ms.

Question: And the AV conduction time [9]?
Answer: Its AV conduction time is 60 ms.

Question: What about the AV conduction time [10] of the same compound?
Answer: The AV conduction time was 53 ms.

Question: And the AV conduction time [11]?
Answer: Its AV conduction time is 51 ms.

Question: And the AV conduction time [12]?
Answer: The AV conduction time was 52 ms.

Question: And the Activity (Heart [22])?
Answer: The Activity was 181 bpm.

Question: And the Activity (Heart [23])?
Answer: The Activity was 175 bpm.

Question: And the Activity (Heart [24])?
Answer: The Activity was 171 bpm.

Question: And the Activity (Heart [25])?
Answer: Its Activity is 166 bpm.

Question: What about the Activity (Heart [26]) of the same compound?
Answer: Its Activity is 156 bpm.

Question: With CCN(CC)CC(=O)Nc1c(C)cccc1C [LIDOCAINE] as the compound, how does the inhibition at 50 µM (Aorta [2]) read?
Answer: Its inhibition at 50 µM is 14%.

Question: Which inhibition (Cavia porcellus [27]) does the source give for CN1[C@@H]2CC[C@H]1C[C@@H](OC(=O)C(CO)c1ccccc1)C2 (stereo not given in full) here?
Answer: The inhibition was “inactive”.

Question: With Cc1cc(C)c(NC(=O)C[C@@H]2CCCN3CCCC[C@H]23)c(C)c1 as the compound, how does the inhibition at 100 µM (Aorta [1]) read?
Answer: Its inhibition at 100 µM is 2%.

Question: And the EC50 [28]?
Answer: The EC50 was 10 nM.

Question: And the Activity [15]?
Answer: Its Activity is 49%.

Question: What about the Activity [18] of the same compound?
Answer: Its Activity is 54%.

Question: For COc1ccc2c(c1)nc(-c1ccccc1)c(=O)n2C[C@H]1CCCN2CCCC[C@@H]12, which inhibition at 100 µM (Aorta [1]) is on record?
Answer: Its inhibition at 100 µM is 11%.

Question: What about the EC50 [29] of the same compound?
Answer: Its EC50 is 15300 nM.

Question: What about the EC50 [28] of the same compound?
Answer: The EC50 was 31 nM.

Question: And the Activity [30]?
Answer: The Activity was 85%.

Question: What about the Activity [15] of the same compound?
Answer: Its Activity is 30%.

Question: What does the source list for CC(=O)Nc1ccc(C(=O)NC[C@@H]2CCCN3CCCC[C@H]23)cc1?
Answer: Activity [31]: 14%; EC50 [28]: 56 nM

Question: For C[N+](C)(C)CCOC(N)=O, which inhibition (Cavia porcellus [32]) is on record?
Answer: Its inhibition is “inactive”.
